This excerpt belongs to a sample that is enriched for hits.
bCat KO growth – beta-catenin-lacking colon tumor cell growth suppression | HCT116 beta-catenin knockout viability, CellTiter-Glo, 60 h; active compounds read low | viability, % at 10 µM | AID 818 | actives 1.5% (n = 140,000);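 active = viability at or under a set limit, the compound median less 4 SD, cut at about 6% in these data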;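 also: 0% = Hyamine 1622 control at 20 µM and 100% = untreated cell control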
H69AR growth 86K – growth inhibitors of human H69AR lung tumor cells; viability, % at 10 µM; AID 598; actives 6% (n = 85,000); H69AR lung tumor viability, ATP luminescence, 72 h; active compounds read low;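 active = viability at or below 40%; inactive = viability above 40%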;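 also: multidrug resistant small cell line overexpressing MRP-1 efflux transporter; 100% = mean luminescence of untreated control wells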
HCT116 PTEN-null – PTEN-deleted cell growth suppression; HCT116 PTEN-null viability, CellTiter-Glo, 60 h; active compounds read low; viability, % at 10 µM; actives 1.2% (n = 140,000); AID 827;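 active = viability at or below a set limit, 4 SD under the median of all tested compounds, cut at about 3.7% in these data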;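 also: PTEN knockout HCT116 line with beta catenin targeted HCT116 as companion control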
HUVEC inhibit – inhibitors of human endothelial cell proliferation; HUVEC proliferation, CellTiter-Glo luminescence, 72 h; active compounds read low; viability, % at 10 µM (by protocol); actives 1.1% (n = 86,000); AID 648;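 active = viability at or below 30%; inactive = viability above 30%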;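 also: 100% = median luminescence of DMSO-only cell control wells on each plate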
Fibroblast inh – blocks proliferation of human lung fibroblasts; actives 1.1% (n = 85,000); LL 47 human lung fibroblast viability, ATP luminescence; active compounds read low; viability, % at 10 µM;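 active = viability at or below 50% in the single dose screen; inactive = viability above 50%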;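 also: compound exposure lasted 72 h before the ATP readout; 100% = median luminescence of untreated cell-only wells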
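Material: Human LL 47 lung fibroblast cells | Input: 1,150 cells/well | Buffer or medium: IMEM plus 15% FBS | Compound dosing: 0.1% DMSO in all compound wells | Times: Overnight cell rest, 72 h compound treatment at 37 °C | Signal: CellTiter-Glo luminescence measuring cellular ATP | Measure: % viability versus median cells-only luminescence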
* hit, by the source's call; x = no result given.

SMILES | bCat KO growth | H69AR growth 86K | HCT116 PTEN-null | HUVEC inhibit | Fibroblast inh
CC(C)CNC(=O)c1c(N)n(/N=C/c2cccnc2)c2nc3ccccc3nc12 | x | 45.8 | x | 66.9 | 100.4
COc1ccc(Cn2cc3c(-c4ccc(F)cc4)nnc-3c3cc(OC)c(OC)cc32)cc1 | 1.8* | 1.3* | 2.1* | 2.3* | 2.2*
Clc1ccc(N=c2ssnc2Cl)cc1 | 86.0 | 1.9* | 80.4 | 67.1 | 84.0
COc1ccc2[nH]c(=O)c(CN(CC3CCCO3)C(=O)Nc3ccccc3OC)cc2c1 (configuration not stated) | 59.6 | 20.4* | 65.3 | 64.1 | 86.5
COC(=O)C1=C(C)OC(N)=C(C#N)C1c1ccccc1 (configuration not stated) | 93.8 | 91.2 | 103.8 | 88.5 | 99.7
COc1ccc(CCN2C(=O)c3[nH]nc(-c4ccccc4O)c3C2c2cccc(Cl)c2)cc1 (configuration not stated) | 11.2 | 22.6* | 9.9 | 14.9* | 54.3
CCCN1C(=O)C(O)(C2CC(=O)CC(C)(C)O2)c2ccccc21 (configuration not stated) | 10.9 | 22.6* | 11.7 | 88.2 | 76.3
COc1ccccc1-n1c(=O)oc2ccc(Cl)cc2c1=O | 1.2* | 1.5* | 1.9* | 20.1* | 50.4
COC(=O)c1cc(=O)n(Cc2ccc3c(c2)OCO3)c(=Nc2ccc(F)c(Cl)c2)s1 | 2.0* | 32.6* | 4.4 | 62.9 | 68.7
C/C(=N\NC(=O)c1ccccc1C)c1cccc([N+](=O)[O-])c1 | 101.7 | x | 102.5 | x | x
Cc1nn(-c2ccccc2)c2[nH]c(=O)c(CNc3ccc(N4CCOCC4)cc3)cc12 | 77.0 | 17.9* | 93.4 | 76.4 | 93.6
Cc1ccc(S(=O)(=O)/N=C(\CCl)N2CCOCC2)cc1 | 54.2 | 1.2* | 56.7 | 76.6 | 58.6
CCC(=O)Oc1ccc(C(=O)Nc2ccc3c(c2)C(=O)N(C2CCCCC2)C3=O)cc1 | 71.6 | 5.3* | 69.4 | 55.4 | 93.4
COc1ccc(-c2cn3c(C)c(C(=O)Nc4ccncc4)sc3n2)cc1 | 84.9 | 75.0 | 85.7 | 101.4 | 93.9
COc1ccc(OC)c(C2=Nn3c(nnc3-c3ccco3)SC2)c1 | 84.9 | 54.0 | 93.1 | 77.7 | 82.9
O=C1N(c2cccc(Cl)c2)C(c2ccc(Cl)cc2)N2CCCN12 (configuration not stated) | 66.0 | x | 62.0 | x | x
CCOc1cc(-c2cc(-c3ccccc3)nc(N)c2C#N)ccc1O | 10.5 | 22.7* | 10.8 | 52.7 | 82.4
COc1ccc(N=c2oc3c(OC)cccc3cc2C(=O)NCc2ccco2)cc1OC | 83.6 | 36.3* | 82.1 | 56.0 | 90.2
Cc1cc(Oc2cc(N)cc([N+](=O)[O-])c2)ccc1Cl | 100.7 | x | 97.4 | x | x
Cc1conc1NC(c1cccs1)c1ccc2cccnc2c1O (configuration not stated) | 3.5* | 19.1* | 2.6* | 23.7* | 3.1*
N=c1c2c(ncn1CCN1CCOCC1)Oc1ccc3ccccc3c1C2c1ccccc1 (configuration not stated) | 1.4* | 2.3* | 1.3* | 6.1* | 64.3
Cc1c(CCO)c(=O)[nH]n1C(=O)c1ccc(F)cc1 | 98.7 | x | 92.4 | x | x
CN1C/C(=C/c2cccnc2)C(=O)/C(=C/c2cccnc2)C1 | 2.1* | x | 2.1* | x | x
S=C(Nc1ccccc1)Nc1nc2ccccc2n1CCOc1ccc(Br)cc1 | 1.6* | x | 2.1* | x | x
Cc1ccc(N2CC(C(=O)Nc3nccs3)CC2=O)cc1Cl (configuration not stated) | 61.5 | 86.8 | 51.4 | 17.2* | 28.6*
SMILES | bCat KO growth | H69AR growth 86K | HCT116 PTEN-null | HUVEC inhibit | Fibroblast inh
CCCCN1C[C@H](O)[C@@H](O)[C@H](O)[C@H]1CO | 1.0* | 91.4 | 1.2* | 100.6 | 94.6
O=Cc1ccccc1OS(=O)(=O)c1ccccc1 | 99.6 | x | 98.1 | x | x
N#Cc1ccccc1OCCOCCNC1CCCC1 | 95.6 | x | 99.1 | x | x
CC(=O)Nc1ccc(/C(C)=N/Nc2nc(Nc3cccc4ccccc34)nc(N3CCOCC3)n2)cc1 | 36.2 | x | 30.6 | x | x
CCC12CN(C(=O)c3ccc(C)cc3)CC(CC)(CN(C(=O)c3ccc(C)cc3)C1)C2=O | 88.9 | x | 96.5 | x | x
Cc1cccc(NC(=O)c2c(O)c3cccc4c3n(c2=O)CCC4)n1 | 92.4 | 84.8 | 97.8 | 102.9 | 99.8
COc1cc(C2C(C#N)=C(C)NC(C)=C2C#N)cc(OC)c1OC | 86.6 | x | 98.1 | x | x
Cc1ccc(C(=O)NCCSc2ccccc2)cc1S(=O)(=O)Nc1ccccc1 | 82.0 | x | 78.6 | x | x
O=S(Cc1ccccc1)CC(O)(c1ccccc1)c1ccccc1 (configuration not stated) | 92.5 | x | 83.2 | x | x
C=CCN1C(=O)C(Cc2ccccc2)SC1=Nc1ccc(C(=O)O)cc1 (configuration not stated) | 92.0 | x | 105.0 | x | x
Cc1c(C(=O)OCC2CCCO2)[nH]c2c1C(=O)CC(c1ccco1)C2 (configuration not stated) | 15.7 | 27.6* | 16.6 | 57.0 | 56.9
CCOC(=O)C1CCN(C(=O)c2sc3nc(-c4ccc(F)cc4)cn3c2C)CC1 | 68.4 | 35.3* | 72.3 | 94.2 | 97.4
CN(C)CCNC(=O)/C(=C/c1ccc(-c2ccc(Cl)cc2)o1)NC(=O)c1ccccc1 | 0.9* | x | 0.8* | x | x
CC(C)CC(=O)NC(NCC1CCCO1)C(Cl)(Cl)Cl (configuration not stated) | 86.4 | x | 93.8 | x | x
O=C(O)c1ccccc1C(=O)N1CCN(c2cccc(Cl)c2)CC1 | 92.6 | 92.7 | 91.0 | 83.1 | 97.6
c1cncc(-c2ccnc3ncnn23)c1 | 101.5 | x | 101.4 | x | x
CCOC(=O)C(Cc1ccccc1)NC(=O)Cn1nnc(-c2ccc(SC)cc2)n1 (configuration not stated) | 92.0 | 96.8 | 94.3 | 103.9 | 98.7
CN=C1c2cc3cc(OC)ccc3n2CCN1Cc1ccccc1 | 18.6 | 19.2* | 14.7 | 57.9 | 45.9*
N#Cc1c(NCCN)nc(NCc2ccccc2)c2c1CCN(Cc1ccccc1)C2 | x | 47.4 | x | 18.1* | 82.6
CN(C)S(=O)(=O)c1ccc(Cl)c(NC(=O)CSc2nc3ccccc3c(=O)n2CCCN2CCOCC2)c1 | 83.3 | x | 93.0 | x | x
Cn1c(=O)[nH]c(=O)c2c1nc(CN1CCN(c3cccc(Cl)c3)CC1)n2CCCc1ccccc1 | 67.3 | 57.1 | 74.5 | 82.4 | 95.2
O=C(CSc1nnc(CCCO)n1-c1ccccc1)Nc1nccs1 | 97.7 | 95.2 | 98.9 | 108.3 | 99.2
COc1ccccc1/C=C1\CCCC2=C1Nc1nnnn1C2c1ccccc1OC (configuration not stated) | 4.0* | x | 1.7* | x | x
CN=C(Nc1ccc(Cl)cc1)c1ccc(C(F)(F)F)cc1 | 68.1 | x | 70.9 | x | x
Cc1nnc(N2CCN(c3ccccc3)CC2)c2nn(-c3ccccc3F)c(C)c12 | x | 60.9 | x | 61.5 | 101.6
SMILES | bCat KO growth | H69AR growth 86K | HCT116 PTEN-null | HUVEC inhibit | Fibroblast inh
O=C(c1cc(-c2ccccc2)nc2ccccc12)N1CCN(c2ccccn2)CC1 | 85.9 | 57.7 | 69.1 | 86.3 | 94.6
Cc1ccc(C)c(C(=O)CN2C(=O)c3ccccc3S2(=O)=O)c1 | 91.5 | 94.5 | 88.5 | 97.0 | 101.5
O=C(Nc1ccc(N2CCN(C(=O)c3ccccc3)CC2)cc1)c1cc2ccccc2o1 | 5.6* | 82.7 | 17.1 | 99.7 | 85.9
CC(=O)C1C(c2ccc(F)cc2)C2C(C)=NN=C2CC1(C)O (configuration not stated) | 91.1 | x | 99.3 | x | x
Cc1cc(N2CCCCC2)nc(NCc2ccccc2)n1 | 6.0* | 16.1* | 8.0 | 40.2 | 66.6
CSc1ccc(-c2nnn(CC(=O)NCc3ccccc3)n2)cc1 | 53.7 | 25.1* | 49.5 | 70.1 | 92.0
O=C(N/N=C/C(Br)=C/c1ccccc1)c1n[nH]c2c1CCC2 | 2.7* | 1.8* | 1.7* | 30.3 | 59.3

From PubChem BioAssay
